Rows were chosen to be rich in hits. Some 2.3% of all compounds tested hit in one or more screens of this group.
TRPC6 activator = mouse TRPC6 channel activation; HEK293-TRPC6 membrane potential dye fluorescence; stronger effect = higher value; B-score at 10 µM; 0.13% of 310,000 active; AID 2550;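 active = B-score of the integrated fluorescence ratio above library mean plus 3 SD, and starting fluorescence ratio within library mean plus 5 SD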;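 note: higher score means more depolarization so channel activation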
TRPC4 act = opens the mouse TRPC4 cation channel; B-score at 10 µM; HEK293 TRPC4beta/mu-opioid, Fluo4 calcium fluorescence; stronger effect = higher value; AID 2237; 0.49% of 310,000 active; Q9QUQ5;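 active = B-score above 5 SD of library B-scores, and initial fluorescence ratio not above library mean plus 5 SD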;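 note: positive B-score marks a calcium rise read as TRPC4 activation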
Target sequence (Q9QUQ5 whole entry, looked up): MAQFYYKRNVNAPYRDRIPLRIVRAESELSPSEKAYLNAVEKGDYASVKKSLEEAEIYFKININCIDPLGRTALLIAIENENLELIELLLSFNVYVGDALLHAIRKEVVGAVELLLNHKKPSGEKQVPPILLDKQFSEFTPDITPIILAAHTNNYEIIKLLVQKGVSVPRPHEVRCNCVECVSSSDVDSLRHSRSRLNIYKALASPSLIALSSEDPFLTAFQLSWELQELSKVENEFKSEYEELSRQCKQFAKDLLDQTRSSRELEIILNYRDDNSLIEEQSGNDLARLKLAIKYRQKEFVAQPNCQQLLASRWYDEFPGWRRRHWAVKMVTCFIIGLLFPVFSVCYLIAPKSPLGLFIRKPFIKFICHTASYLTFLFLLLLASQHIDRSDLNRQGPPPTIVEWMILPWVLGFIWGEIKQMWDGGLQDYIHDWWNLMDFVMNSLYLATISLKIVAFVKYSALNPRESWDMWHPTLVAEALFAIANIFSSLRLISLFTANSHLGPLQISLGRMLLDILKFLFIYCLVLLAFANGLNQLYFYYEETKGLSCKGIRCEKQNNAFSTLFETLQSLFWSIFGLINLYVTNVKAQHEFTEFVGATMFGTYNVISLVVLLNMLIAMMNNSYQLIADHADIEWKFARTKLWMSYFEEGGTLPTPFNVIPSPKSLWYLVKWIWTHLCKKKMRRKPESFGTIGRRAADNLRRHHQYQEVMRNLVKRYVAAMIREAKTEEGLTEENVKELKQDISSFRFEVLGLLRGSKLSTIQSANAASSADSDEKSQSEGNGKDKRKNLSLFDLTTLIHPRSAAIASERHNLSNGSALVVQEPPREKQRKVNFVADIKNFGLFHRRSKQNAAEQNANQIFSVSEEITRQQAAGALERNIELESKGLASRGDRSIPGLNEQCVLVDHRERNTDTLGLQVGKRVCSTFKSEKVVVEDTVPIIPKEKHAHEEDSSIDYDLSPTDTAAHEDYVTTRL
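system = HEK293 cells stably co-expressing mouse TRPC4beta and mu-opioid receptor | schedule = Fluo4 dye loading 45 min at room temperature, 110 s recording | measure = B-scored integrated calcium fluorescence ratio | signal = Fluo4 calcium-sensitive dye fluorescence, kinetic, 1 Hz baseline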
TRPC4 potent = allosterically enhances the mouse TRPC4 cation channel | 0.42% of 310,000 active | B-score at 10 µM | HEK293 TRPC4beta/mu-opioid, DAMGO EC20, Fluo-4 Ca2+ flux; stronger effect = higher value | Q9QUQ5;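 active = B-score of calcium response area above 5 SD of library B-scores, with initial fluorescence ratio within 5 SD of library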
TRPC4 inh = TRPC4 (mouse) channel inhibition; Q9QUQ5; HEK293 TRPC4beta/mu-opioid, DAMGO-evoked Fluo4 calcium flux; stronger effect = lower value; B-score at 10 µM; 0.39% of 300,000 active; AID 2247;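 active = B-score over 3 SD under the library average, no early fluorescence shift, positive overall ratio signal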
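Signal: kinetic Fluo4 fluorescence imaging of calcium influx. Material: stable TRPC4beta/mu-opioid receptor HEK293 cells. Probe or stimulus: DAMGO in two steps, submaximal then maximal.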
TRPC6 inh = inhibitors of mouse TRPC6 channel; 1.1% of 310,000 active; B-score at 10 µM; HEK293-TRPC6, membrane potential dye, ACh-evoked depolarization; stronger effect = lower value; AID 2553; Q61143;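 active = B-score under library mean minus 3 SD, initial fluorescence not abnormally high, positive integrated signal ratio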;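 note: B-score derived from integrated fluorescence ratio over the kinetic read; more negative B-score means stronger inhibition of depolarization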
TRPC4 spec 2 = second check of whether TRPC6 inhibitors also affect mouse TRPC4; 42% of 920 active; AID 2776; shares compounds with TRPC6 inh; HEK293 TRPC4/MOR, membrane potential dye fluorescence; channel activated by saturating DAMGO dose; inhibition, % at 10 µM;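 active = compounds whose fluorescence signal differed from control wells by over 3 SD, either direction, in both duplicate plates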
TRPC4 spec = mouse TRPC4 off-target activity of TRPC6 inhibitors. shares compounds with TRPC6 inh. HEK293 TRPC4/mu-opioid, membrane potential fluorescence. activity change, negative = inhibition, % at 10 µM. 61% of 920 active. AID 2777;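 active = rise or fall in signal beyond 3 SD of buffer-only wells in both replicate plates, either sign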;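 note: integrated kinetic ratio of fluorescence range over baseline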
HEK293 MPD ctr 2-1 = second check of TRPC6 inhibitor effects in parental HEK293 cells | shares compounds with TRPC6 inh | parental HEK293 membrane potential dye fluorescence; maximal acetylcholine challenge after compound addition | signal change vs control, % at 10 µM | 31% of 920 active | AID 2779;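 active = membrane potential signal moving either way by over 3 SD of the maximum-effect control, in both duplicate plates, meaning non-specific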
HEK293 MPD ctr-1 = parental HEK293 nonspecific activity of TRPC6 inhibitors. shares compounds with TRPC6 inh. parental HEK293 membrane potential dye fluorescence. membrane potential signal change, % at 10 µM. 60% of 920 active. AID 2780;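 active = membrane potential signal shifting up or down by more than 3 SD of buffer-only wells, on both duplicate plates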
HEK293 MPD ctr-2 = parental HEK293 nonspecific activity of TRPC6 modulators. shares compounds with TRPC6 inh. membrane potential dye fluorescence. membrane potential signal change, % at 10 µM. 51% of 2,400 active. AID 488924;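 active = membrane potential signal moves up or down beyond 5 SD from buffer-only wells, on both duplicate plates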
HEK293 MPD ctr 2-2 = parental HEK293 nonspecific activity of TRPC6 modulators, second screen; shares compounds with TRPC6 inh; membrane potential dye fluorescence; after compound, maximal acetylcholine stimulation; inhibition, % at 10 µM; 14% of 2,400 active; AID 488926;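 active = membrane potential signal drops by more than 5 SD from the mean control signal, in both duplicate plates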
TRPC4/MOR mod = tests whether TRPC6 modulators also affect mouse TRPC4; shares compounds with TRPC6 inh; HEK293 TRPC4/mu-opioid, membrane potential fluorescence; percent change from control (negative = decrease, positive = increase), % at 10 µM; 69% of 2,400 active; AID 488927;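 active = membrane potential signal moved up or down beyond 5 SD of buffer control wells, in both duplicate plates, actives on both sides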
TRPC4 ctr inh 2 = second selectivity test of TRPC6 modulators against mouse TRPC4; inhibition, % at 10 µM; HEK293 TRPC4/mu-opioid, membrane potential dye fluorescence; stimulated with maximal-effect DAMGO; shares compounds with TRPC6 inh; 55% of 2,400 active;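 active = drop in membrane potential signal beyond 5 SD of the control wells in both duplicate plates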;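 note: TRPC4 counter screen for TRPC6 hits run under conditions tuned for TRPC6 not TRPC4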
TRPC6 inh conf = confirmation of mouse TRPC6 inhibitors | shares compounds with TRPC6 inh | HEK293-TRPC6, membrane potential dye, ACh-evoked depolarization | inhibition, % at 10 µM | 43% of 3,300 active;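 active = fluorescence ratio falls more than 5 SD below the full-stimulation control mean, in both duplicate runs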;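 note: integrated fluorescence ratio of peak minus minimum over baseline after agonist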
TRPC6 act confirm = confirmation of mouse TRPC6 activators; shares compounds with TRPC6 inh; HEK293-TRPC6 membrane potential dye fluorescence, FDSS; activation, % at 10 µM; 11% of 2,800 active; AID 488961;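 active = ratio signal rise beyond 5 SD above unstimulated control wells' mean, seen in both duplicate runs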
Numbers stand for hits; - = inactive; . = no result given.

SMILES | TRPC6 activator | TRPC4 act | TRPC4 potent | TRPC4 inh | TRPC6 inh | HEK293 MPD ctr-2 | HEK293 MPD ctr 2-2 | TRPC4/MOR mod | TRPC4 ctr inh 2 | TRPC6 inh conf | TRPC6 act confirm | others
CN1CCC(=C2c3ccccc3C=Cc3ccccc32)CC1 | - | - | - | - | -5.5 | 150% | 76% | 23% | 54% | 75% | .
NC(=S)N/N=C/c1ccc(-c2cc(Cl)c(Cl)cc2Cl)o1 | - | - | - | - | - | . | . | . | . | . | .
CCN(CC)CCNC(=O)Cn1nc(Cc2ccncc2)c2ccccc2c1=O | - | - | - | - | -6.2 | - | - | - | - | - | -
CCN1CCN(c2ccc(S(=O)(=O)N3CCCCC3)cc2NC(=O)c2ccc([N+](=O)[O-])o2)CC1 | - | - | - | - | -7.5 | -130.5% | - | -29.5% | 53.5% | - | -
COc1ccc(C(C)=O)cc1COC(=O)CCNS(=O)(=O)c1ccc(C)c(C)c1 | - | - | - | - | - | . | . | . | . | . | .
CCn1cc(C(=O)N[C@@H](C)C(=O)NCCCn2ccnc2)c(=O)c2cc3c(cc21)OCO3 | - | - | - | - | - | . | . | . | . | . | .
O=C(NCC1CCN(c2ccc(S(=O)(=O)N3CCOCC3)cc2)CC1)Nc1ccccc1F | - | - | - | - | - | . | . | . | . | . | .
OC(COc1ccc(Cl)cc1Cl)Cn1ccnc1 (stereo not drawn) | - | - | - | - | - | . | . | . | . | . | .
COc1ccc(-c2csc(NC(=O)CCCc3nc4ccccc4c(=O)[nH]3)n2)cc1OC | - | - | - | - | -5.2 | - | - | 14% | - | - | .
Cc1ccc(-n2cccn2)c(CN2CCCC(C(=O)c3ccc4c(c3)OCO4)C2)c1 (stereo not drawn) | - | - | - | -8 | -6.8 | 190% | - | 14% | 83% | 53% | .
CN(C)S(=O)(=O)c1ccc(N2CCCC2)c(C(=O)OCC(=O)N2CCN(c3ccccc3)CC2)c1 | - | - | - | - | - | . | . | . | . | . | .
Cc1oc(-c2ccc(Cl)cc2)nc1CN1CCCC(C(=O)NC2CC2)C1 (stereo not drawn) | - | - | - | - | - | . | . | . | . | . | .
CCn1nccc1C(=O)Nc1nc2ccccc2n1CCN1CCCCC1 | - | - | - | - | -6.8 | . | . | . | . | - | - | TRPC4 spec 2=68%;TRPC4 spec=-11%;HEK293 MPD ctr 2-1=-;HEK293 MPD ctr-1=-
COC(=O)Nc1cc(C)nc2ccccc12 | - | - | - | - | - | . | . | . | . | . | .
COc1ccc(-c2cn[nH]c2-c2ccc(OC)cc2O)cc1 | - | - | - | - | -5.2 | - | - | -14% | 48% | - | -
Cc1nc2ccc(NC(=O)c3cncc(Br)c3)cc2s1 | - | - | - | - | - | . | . | . | . | . | .
CC(C)NCC(O)Cn1c2c(c3ccccc31)CCc1c-2cnn1-c1ccccc1 (stereo not drawn) | - | - | - | - | -10 | . | . | . | . | 85% | - | TRPC4 spec 2=28%;TRPC4 spec=-23%;HEK293 MPD ctr 2-1=40%;HEK293 MPD ctr-1=-326%
CCOC(=O)C1CCN(C(c2cc3ccc(C)c(C)c3[nH]c2=O)c2nnnn2C2CCCCC2)CC1 (stereo not drawn) | - | - | - | - | -8.8 | . | . | . | . | - | . | TRPC4 spec 2=-;TRPC4 spec=-;HEK293 MPD ctr 2-1=-;HEK293 MPD ctr-1=-
Cc1ccc(CNc2nc(C)cs2)cc1 | - | - | - | - | - | . | . | . | . | . | .
CCn1cc(C(=O)OCC(=O)N(C)C2CCS(=O)(=O)C2)c(=O)c2ccc(C)nc21 (stereo not drawn) | - | - | - | - | -5.4 | -269% | - | -54% | - | 60% | -
CN1CCCCc2c1nc1ccccc1c2N (tested in a mixture with another compound) | - | - | - | -7 | -8.6 | . | . | . | . | 86.6% | - | TRPC4 spec 2=4.5%;TRPC4 spec=-18.8%;HEK293 MPD ctr 2-1=-;HEK293 MPD ctr-1=-251.5%
CCC(=O)Nc1nnc(SCC(=O)NC2CCCC2)s1 | - | - | - | - | - | . | . | . | . | . | .
CC1CCCN(CCCNC(=O)c2nn(C)c3c2CS(=O)(=O)c2ccccc2-3)C1 (stereo not drawn) | - | - | - | - | - | . | . | . | . | . | .
O=C1CC(SC2=NCCS2)C(=O)N1c1cccc(Cl)c1Cl (stereo not drawn) | - | - | - | - | - | . | . | . | . | . | .
CCN(CC)CCOc1cccc(C(C)C)c1 | - | - | - | - | - | . | . | . | . | . | .
SMILES | TRPC6 activator | TRPC4 act | TRPC4 potent | TRPC4 inh | TRPC6 inh | HEK293 MPD ctr-2 | HEK293 MPD ctr 2-2 | TRPC4/MOR mod | TRPC4 ctr inh 2 | TRPC6 inh conf | TRPC6 act confirm | others
CCN(CC)CCCN(C(=O)c1ccc(OC)cc1)c1nc(-c2ccc(OC)cc2)cs1 | - | - | - | - | -9.11 | . | . | . | . | 77.3% | - | TRPC4 spec 2=23.5%;TRPC4 spec=-17.6%;HEK293 MPD ctr 2-1=-;HEK293 MPD ctr-1=-
COc1ccc(CN2CCN(Cc3ccc(C)cc3)CC2)c(OC)c1 | - | - | - | - | - | . | . | . | . | . | .
Cn1ccnc1C1CCCCN1Cc1nc(Cc2ccccc2F)no1 (stereo not drawn) | - | - | - | - | -5.5 | - | - | - | - | 67% | -
CN1C(C(=O)NCc2ccco2)=CC(c2ccc(F)cc2)=NS1(=O)=O | - | - | - | - | - | . | . | . | . | . | .
COc1ccc(Nc2ccnc3ccccc23)cc1 | - | - | - | - | -8.5 | . | . | . | . | 54% | - | TRPC4 spec 2=54%;TRPC4 spec=-25%;HEK293 MPD ctr 2-1=-;HEK293 MPD ctr-1=-284%
C/C(=N/OC(=O)c1c(-c2ccccc2Cl)noc1C)c1cnccn1 | - | - | - | - | -6 | 108% | - | 21% | - | 52% | .
CCCCNC(=O)CCn1nc(-c2ccccc2)ccc1=O | - | - | - | - | - | . | . | . | . | . | .
COc1cc(Nc2nc3ccccc3nc2NS(=O)(=O)c2ccc([N+](=O)[O-])cc2)cc(OC)c1OC | - | - | - | - | -6.4 | -116% | - | -26% | 50% | 48% | -
COc1ccc(C(CCNCc2ccc(N(C)C)cc2)C(C)C)cc1 (stereo not drawn) | - | - | - | - | -5.2 | 237% | - | 44% | 56% | 46% | .
